From ChEMBL document CHEMBL5550082, “Discovery of pyrazolo[3,4-d]pyrimidines as novel mitogen-activated protein kinase kinase 3 (MKK3) inhibitors” (Bioorg Med Chem, 2024) come the findings set out here.

SMILES strings stand for the structures. ≈ marks a conversion by molar mass, not a printed value. Calls of active or inactive are those of the source. No cut-off for these calls is given here. Bounds are passed on as bounds.

System in the first data set: not listed separately
In words: Aqueous solubility of compound. The class given is physicochemical. Conditions: water (aqueous).
`CC(C)n1nc(-c2cc3cc(O)ccc3[nH]2)c2c(N)ncnc21` registered a solubility of 6 µg/mL (≈ 19.5 µM).

The target of a further data set is T1, Dual specificity mitogen-activated protein kinase kinase 3 (Homo sapiens, UniProt P46734).
T1 sequence (P46734 whole entry): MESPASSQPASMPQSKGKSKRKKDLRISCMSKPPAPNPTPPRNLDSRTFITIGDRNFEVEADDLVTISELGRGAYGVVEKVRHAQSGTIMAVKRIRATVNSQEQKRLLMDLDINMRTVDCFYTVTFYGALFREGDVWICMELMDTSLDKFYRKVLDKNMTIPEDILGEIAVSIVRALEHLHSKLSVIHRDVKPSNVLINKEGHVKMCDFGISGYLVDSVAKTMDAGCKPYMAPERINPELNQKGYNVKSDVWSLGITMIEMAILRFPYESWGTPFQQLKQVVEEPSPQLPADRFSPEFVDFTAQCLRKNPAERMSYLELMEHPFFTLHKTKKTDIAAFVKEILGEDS
In words: Displacement of tracer K-9 from C-terminal NanoLuc fused full-length MKK3 (unknown origin) transfected in HEK293T cells by BRET assay. In kind it is cell-based.
Conditions: not given
Put shortly:
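HEK293T cells in DMEM with 10 % FBS were transiently transfected with full-length wild-type MKK3 carrying a C-terminal NanoLuc fusion and cultured 48 h at 37 °C. The cells were then resuspended in Opti-MEM at 2×10^5 cells/mL. Tracer K-9 was added at 1.0 μM final with compound dilutions (2 % DMSO final) for 2 h. After NanoLuc substrate plus extracellular inhibitor, emissions at 460 and 610 nm were read as mBRET, normalized, and fitted to give IC50.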
Consider `CC(C)(C)n1nc(-c2cc(F)c(O)c(F)c2)c2c(N)ncnc21`, for which the IC50 worked out at 145 µM.

For the next data set, the target named is Death-associated protein kinase 3 (Homo sapiens) (UniProt O43293). In words: Displacement of Eu-Streptavidin from human DAPK3 by TR-FRET assay.
Chain of Death-associated protein kinase 3 (Homo sapiens) (O43293 whole entry, looked up): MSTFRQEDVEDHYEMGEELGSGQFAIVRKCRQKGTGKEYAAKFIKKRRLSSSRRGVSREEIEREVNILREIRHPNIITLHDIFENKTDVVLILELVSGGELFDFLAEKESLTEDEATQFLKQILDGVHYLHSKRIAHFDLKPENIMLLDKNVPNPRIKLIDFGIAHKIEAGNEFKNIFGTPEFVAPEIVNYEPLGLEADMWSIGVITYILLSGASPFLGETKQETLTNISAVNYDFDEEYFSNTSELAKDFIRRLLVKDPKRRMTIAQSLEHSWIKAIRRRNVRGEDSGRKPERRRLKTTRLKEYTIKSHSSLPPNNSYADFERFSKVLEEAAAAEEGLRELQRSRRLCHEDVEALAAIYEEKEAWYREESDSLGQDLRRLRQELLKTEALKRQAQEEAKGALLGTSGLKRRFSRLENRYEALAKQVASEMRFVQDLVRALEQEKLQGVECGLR
Conditions: not given
Put shortly: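 Human DAPK3, biotinylated in vivo during expression, tested in a TR-FRET assay measuring competitive displacement of a generic ATP-competitive fluorescent tracer. Compound tested at a single concentration of 1 µM. Displacement is relative to vehicle: DMSO sets 0 % and a reference inhibitor specific to the kinase sets 100 %.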
`CC(C)n1nc(-c2cc3cc(O)ccc3[nH]2)c2c(N)ncnc21`: the outcome was Active.

`CC(C)(C)n1nc(-c2cc(F)c(O)c(F)c2)c2c(N)ncnc21`: the Activity was above 80%.

System in another data set: not listed separately
Description: Inhibition of N-terminal GST-tagged recombinant human MKK3 […]/T193E mutant expressed in baculovirus infected Sf9 insect cells using STK-3-biotin as substrate at 5 uM preincubated for 30 mins followed by substrate/ATP addition measured after 90 mins by TR-FRET assay relative to control. Particulars: time 120.0 min. Put shortly:
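GST-tagged MKK3 S189E/T193E (MKK3E), glutathione-purified from baculovirus-infected Sf9 cells, was used at 100 nM. It was preincubated 30 min at room temperature with compound, then 1 µM ATP and 1 µM STK-3-biotin peptide were added and reacted at least 90 min at 30 °C. Reactions were stopped with Eu-antibody and streptavidin-XL665, and HTRF was read as the 665/620 nm ratio.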
Turning to `CC(C)(C)n1nc(-c2cccc(C(=O)NC3CC3)c2)c2c(N)ncnc21`, the inhibition was 7.1%. Take `CC(C)(C)n1nc(-c2cccc(Cl)c2)c2c(N)ncnc21`: the inhibition stood at 19.8%. The same measure, in the same setting: under `CC(C)(C)n1nc(-c2ccccc2F)c2c(N)ncnc21` stands 37.4%. As to `CC(C)(C)n1nc(-c2ccnc3ccccc23)c2c(N)ncnc21`, the inhibition amounted to 3.4%. Turning to `CC(C)(C)n1nc(-c2cccc3cn[nH]c23)c2c(N)ncnc21`, the inhibition entry was “inactive”. Regarding `CC(C)(C)n1nc(-c2ccccc2)c2c(N)ncnc21`, the inhibition came out at 34.8%. Consider `CC(C)(C)n1nc(-c2ccc3ncccc3c2)c2c(N)ncnc21`, for which the inhibition is 28.2%. Turning to `CC(C)(C)n1nc(-c2ccc(F)c(C#N)c2)c2c(N)ncnc21`, the inhibition was found to be 35.6%.

On to `CC(C)(C)n1nc(-c2cccc3cnccc23)c2c(N)ncnc21`, for which the inhibition was 12.4%.

Consider `CC(C)(C)n1nc(-c2cccc(Cl)c2F)c2c(N)ncnc21`, for which the inhibition worked out at 35.2%. On the same count and under the same terms, in the case of `CC(C)(C)n1nc(-c2ccc(F)c(C(=O)NCCO)c2)c2c(N)ncnc21` it was 5.2%; in that of `CC(C)(C)n1nc(-c2cc(F)c(O)c(F)c2)c2c(N)ncnc21`, 44.9%; in that of `CC(C)NC(=O)c1ccc(-c2nn(C(C)(C)C)c3ncnc(N)c23)cc1`, 26.4%. Consider `CC(C)(C)n1nc(-c2cccc(C#N)c2)c2c(N)ncnc21`, for which the inhibition entry is “inactive”.

For `CC(C)(C)n1nc(-c2ccc(S(=O)(=O)NC3CC3)cc2)c2c(N)ncnc21`, the inhibition is 12.6%. Still for that read-out and setting: in the case of `CC(C)(C)n1nc(-c2ccc3[nH]ccc3c2)c2c(N)ncnc21` it was 58.2%. With `CC(C)(C)n1nc(-c2cc(Cl)cc(Cl)c2)c2c(N)ncnc21`, the inhibition came to 23.4%. For `CC(C)(C)n1nc(-c2ccc(F)c(Cl)c2)c2c(N)ncnc21`, the inhibition came out at 39.3%. With `CC(C)(C)n1nc(-c2ccc(N)c3ccccc23)c2c(N)ncnc21`, the inhibition stood at 54.8%.
